From PubChem BioAssay AID573 (SRMLSC, 2007)
Screen size: about 65,000 compounds; about 1,400 (2.2%) were called active. For the sample, actives were picked, then their nearest neighbours and some compounds at random. A number with no mark means an inactive call.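 Rule for the calls: active = growth inhibition at or above a cutoff equal to the mean over every tested compound plus 3 SD (cut at about 60% in these data); inactive = the rest.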

Assay: E. coli ΔtolC antibacterial growth inhibition – strain BW25113 ΔtolC::kan, 384-well, primary screen (AID 573);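 note: growth measured after 20 h incubation at 37 °C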
Conditions: E. coli BW25113 tolC mutant growth, OD615; hits give high values; screened at 10 µM (by protocol)
Method in brief: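 Test system – E. coli BW25113 ΔtolC::kan, tolC deletion mutant strain · Detection – OD at 615 nm · Buffer or medium – LB with kanamycin 50 µg/mL · Times – 20 h compound exposure of bacteria at 37 °C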

SMILES | growth inhibition
N#Cc1nc(COc2ccc(-c3ccccc3)cc2)oc1NCc1cccnc1 | 88.7% (active)
CCOc1cc(C)c(Cl)cc1S(=O)(=O)n1nnc2ccccc21 | 63.4% (active)
COc1ccccc1N1CCN(C(=O)c2cc(-c3ccc(Cl)c(Cl)c3)on2)CC1 | -3.17%
Cc1ccc(SCCN2C(=O)NC(C)(C)C2=O)cc1 | 13.1%
O=C(Cn1nnc(-c2ccc3c(c2)OCO3)n1)NCc1ccco1 | 7.12%
COc1cccc(N(CC(=O)NC2CCCC2)C(=O)Cn2nnc(-c3ccc(C)cc3)n2)c1 | -7.48%
Cc1cnc(NC(=O)CSc2nnc(-c3ccccc3)n2Cc2ccccc2)s1 | 1%
CCCCCCn1c(SCC(=O)c2ccccc2)nc2c1c(=O)[nH]c(=O)n2C | 14.9%
CCOC(=O)C1CCN(c2ncnc3c2oc2ccc(Br)cc23)CC1 | 100% (active)
CC1CCCN(c2ccc(C(=O)NCCc3ccccc3)cn2)C1 (configuration not stated) | 61.4% (active)
CC(C)COC(=O)C1C2C=CC3(CN(C(C)c4ccc(Br)cc4)C(=O)C13)O2 (configuration not stated) | -3.74%
COC(=O)NC1(C(F)(F)F)NC(=O)N(C2CCCCC2)C1=O (configuration not stated) | -5.17%
Cc1ccc(OCC(=O)Nc2ccc(-c3nnc(-c4ccco4)o3)cc2)cc1 | -19.2%
COC(=O)c1ccc(NC(=O)CSc2nnc(CNc3ccc(OC)cc3)n2C)cc1 | 3.76%
C=CCn1cnc2scc(-c3ccccc3)c2c1=O | 6.35%
Cc1nc(SCC(=O)Nc2cc(C)on2)c2c3c(sc2n1)CCCC3 | 12.3%
COc1ccc2c(c1)CCc1c(C(=O)N3CCCC3)noc1-2 | -0.81%
Cc1ccc(S(=O)(=O)N2CC(=O)Nc3ccccc32)cc1C | -6.32%
O=C(CSc1nnc(-c2ccco2)n1CC1CCCO1)c1ccccc1 (configuration not stated) | -11.9%
CCc1nnc(NS(=O)(=O)c2ccc(NS(=O)(=O)c3ccccc3)cc2)s1 | 19%
CCOC(=O)C1C(=O)NC(N2CCN(c3ccccc3)CC2)=NC1c1ccco1 (configuration not stated) | -7.5%
CC1(C)Cc2ccccc2-c2nc(CN3CCOCC3)[nH]c(=O)c21 | 5.57%
O=C(CN1CCN(c2nc(-c3ccccc3)cs2)CC1)NCc1ccc2c(c1)OCO2 | 50%
CCOC(=O)c1[nH]c2ccc(OC)cc2c1NC(=O)N1CCOCC1 | -1.42%
O=c1c(-c2ccc3c(c2)OCCO3)c(C(F)(F)F)oc2cc(O)cc(O)c12 | 11.4%
O=C(Nc1nnc(-c2ccc(Cl)cc2)o1)c1ccccc1Br | 100% (active)
Cc1cccc(NC(=O)COc2ccc(Br)cc2C)n1 | 8.04%
